Columns and labels:
Plasmodium falciparum [1] = experiment: In vitro antimalarial activity against Plasmodium falciparum FG2 parasite; format: functional, organism-based
Method in brief: (§1)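 Young trophozoite-stage P. falciparum cultures were exposed to drug at 0.001–10 μg/mL for 48 h, in triplicate. [³H]hypoxanthine uptake by schizonts was measured by scintillation counting, with drug-free cultures as controls. IC50 was taken from the regression line through mean dpm between maximum and minimum values, and given as mean and SD over n experiments.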

Plasmodium falciparum [2] = experiment: In vitro antimalarial activity against Plasmodium falciparum FG3; format: functional, organism-based; method in brief: as §1
Plasmodium falciparum [3] = experiment: In vitro antimalarial activity against Plasmodium falciparum SGE2; format: functional, organism-based; method in brief: as §1
Plasmodium falciparum [4] = experiment: In vitro antimalarial activity against Plasmodium falciparum FCM6; format: functional, organism-based; method in brief: as §1
Plasmodium falciparum [5] = experiment: In vitro antimalarial activity against Plasmodium falciparum FG1; format: functional, organism-based; method in brief: as §1
Plasmodium falciparum [6] = experiment: In vitro antimalarial activity against Plasmodium falciparum FCM17 parasite; format: functional, organism-based; method in brief: as §1
Plasmodium falciparum [7] = experiment: In vitro antimalarial activity against Plasmodium falciparum FG4; format: functional, organism-based; method in brief: as §1
[8] = Compound was tested antimalarial activity in mice (Mus musculus), infected with Plasmodium berghei N., activity is expressed as the mortality rate at a concentration of 10 mg/kg. in experiment 1; 0 out of 5; format: ADME, organism-based; parameters: dose 10 mg/kg; conditions: in vivo
[9] = Compound was tested antimalarial activity in mice (Mus musculus), infected with Plasmodium berghei N., activity is expressed as the mortality rate at a concentration of 1 mg/kg. in experiment 1; 5 out of 5; format: ADME, organism-based; parameters: dose 1 mg/kg; conditions: in vivo
Mus musculus [10] = experiment: Compound was tested for the antimalarial activity in mice (Mus musculus), infected with Plasmodium yoelii NS., activity is expressed as the percent of parasitaemia observed in mice (Mus musculus) at end of 4-day test at a concentration of 10 mg/kg in experiment 2; format: functional, organism-based; parameters: dose 10 mg/kg
Method in brief: (§2)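 4-day suppressive test in female Swiss mice (25 g), infected at day 0 with 10⁷ parasitized RBC from a donor at 20–30% parasitemia. Drug given subcutaneously in PBS once daily, days 0–3; dose in chloroquine base equivalents. Controls received PBS. Parasitemia was counted on 1000 RBC in Giemsa-stained thin films at day 4 and expressed as percent of control-mouse parasitemia.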

Mus musculus [11] = experiment: Compound was tested for the antimalarial activity in mice (Mus musculus), infected with Plasmodium yoelii NS., activity is expressed as the percent of parasitaemia observed in mice (Mus musculus) at end of 4-day test at a concentration of 10 mg/kg in experiment 1; format: functional, organism-based; parameters: dose 10 mg/kg; method in brief: as §2
Mus musculus [12] = experiment: Compound was tested for the antimalarial activity in mice (Mus musculus), infected with Plasmodium berghei N., activity is expressed as the percent of parasitaemia observed in mice (Mus musculus) at end of 4-day test at a concentration of 10 mg/kg in experiment 1; format: functional, organism-based; parameters: dose 10 mg/kg; method in brief: as §2
Mus musculus [13] = experiment: Compound was tested for the antimalarial activity in mice (Mus musculus), infected with Plasmodium yoelii NS., activity is expressed as the percent of parasitaemia observed in mice (Mus musculus) at end of 4-day test at a concentration of 1 mg/kg in experiment 1; format: functional, organism-based; parameters: dose 1 mg/kg; method in brief: as §2
Mus musculus [14] = experiment: Compound was tested for the antimalarial activity in mice (Mus musculus), infected with Plasmodium berghei N., activity is expressed as the percent of parasitaemia observed in mice (Mus musculus) at end of 4-day test at a concentration of 1 mg/kg in experiment 2; format: functional, organism-based; parameters: dose 1 mg/kg; method in brief: as §2
Mus musculus [15] = experiment: Compound was tested for the antimalarial activity in mice (Mus musculus), infected with Plasmodium yoelii NS., activity is expressed as the percent of parasitaemia observed in mice (Mus musculus) at end of 4-day test at a concentration of 1 mg/kg in experiment 2; format: functional, organism-based; parameters: dose 1 mg/kg; method in brief: as §2
Mus musculus [16] = experiment: Compound was tested for the antimalarial activity in mice (Mus musculus), infected with Plasmodium berghei N., activity is expressed as the percent of parasitaemia observed in mice (Mus musculus) at end of 4 day test at a concentration of 10 mg/kg in experiment 2; format: functional, organism-based; parameters: dose 10 mg/kg; method in brief: as §2
Mus musculus [17] = experiment: Compound was tested for the antimalarial activity in mice (Mus musculus), infected with Plasmodium berghei N., activity is expressed as the percent of parasitaemia observed in mice (Mus musculus) at end of 4 day test at a concentration of 1 mg/kg in experiment 1; format: functional, organism-based; parameters: dose 1 mg/kg; method in brief: as §2
Mus musculus [18] = experiment: Antimalarial activity in mice (Mus musculus), infected with Plasmodium berghei N. activity is expressed as the percent of parasitaemia observed in mice (Mus musculus) at end of 4-day test at a concentration of 1 mg/kg in experiment 1; format: functional; method in brief: as §2
Mus musculus [19] = experiment: Antimalarial activity in mice (Mus musculus), infected with Plasmodium yoelii NS. activity is expressed as the percent of parasitaemia observed in mice (Mus musculus) at end of 4-day test at a concentration of 1 mg/kg in experiment 1; format: functional; method in brief: as §2
Mus musculus [20] = experiment: Antimalarial activity in mice (Mus musculus), infected with Plasmodium berghei N. activity is expressed as the percent of parasitaemia observed in mice (Mus musculus) at end of 4-day test at a concentration of 10 mg/kg in experiment 2; format: functional; method in brief: as §2
Mus musculus [21] = experiment: Antimalarial activity in mice (Mus musculus), infected with Plasmodium yoelii NS., activity is expressed as the percent of parasitaemia observed in mice (Mus musculus) at end of 4-day test at a concentration of 10 mg/kg in experiment 1; format: functional; method in brief: as §2
Mus musculus [22] = experiment: Antimalarial activity in mice (Mus musculus), infected with Plasmodium yoelii NS., activity is expressed as the percent of parasitaemia observed in mice (Mus musculus) at end of 4 day test at a concentration of 1 mg/kg in experiment 2; format: functional; method in brief: as §2
Mus musculus [23] = experiment: Antimalarial activity in mice (Mus musculus), infected with Plasmodium yoelii NS. activity is expressed as the percent of parasitaemia observed in mice (Mus musculus) at end of 4-day test at a concentration of 10 mg/kg in experiment 2; format: functional; method in brief: as §2
Mus musculus [24] = experiment: Antimalarial activity in mice (Mus musculus), infected with Plasmodium berghei N. activity is expressed as the percent of parasitaemia observed in mice (Mus musculus) at end of 4-day test at a concentration of 10 mg/kg in experiment 1; format: functional; method in brief: as §2
Mus musculus [25] = experiment: Antimalarial activity in mice (Mus musculus), infected with Plasmodium berghei N. activity is expressed as the percent of parasitaemia observed in mice (Mus musculus) at end of 4-day test at a concentration of 1 mg/kg in experiment 2; format: functional; method in brief: as §2

7-Chloro-4-[[[2-[(N,N-methyl amino)]ferrocenyl]methyl]amino]quinoline; bis-(2,3-Dihydroxy-succinic acid) [listing 1 of 2 here]
IC50 (Plasmodium falciparum [1]): 0.059 µg/mL | IC50 (Plasmodium falciparum [2]): 0.095 µg/mL | IC50 (Plasmodium falciparum [3]): 0.16 µg/mL | IC50 (Plasmodium falciparum [4]): 0.061 µg/mL | IC50 (Plasmodium falciparum [5]): 0.067 µg/mL | IC50 (Plasmodium falciparum [6]): 0.177 µg/mL | IC50 (Plasmodium falciparum [7]): 0.057 µg/mL | Mortality [8]: 0 | Mortality [9]: 5

7-Chloro-4-[[[2-[(N,N-methyl amino)]ferrocenyl]methyl]amino]quinoline; bis-(2,3-Dihydroxy-succinic acid) [listing 2 of 2 here]
Parasitemia (Mus musculus [10]): 0% | Parasitemia (Mus musculus [11]): 0.3% | Parasitemia (Mus musculus [12]): 0% | Parasitemia (Mus musculus [13]): 125% | Parasitemia (Mus musculus [14]): 75.8% | Parasitemia (Mus musculus [15]): 109% | Parasitemia (Mus musculus [16]): 0% | Parasitemia (Mus musculus [17]): 75.5%

CCN(CC)CCCC(C)Nc1ccnc2cc(Cl)ccc12 (stereo not given) [CHLOROQUINE]
Parasitemia (Mus musculus [18]): 69.2% | Parasitemia (Mus musculus [19]): 64.7% | Parasitemia (Mus musculus [20]): 0.59% | Parasitemia (Mus musculus [21]): 0% | Parasitemia (Mus musculus [22]): 76.6% | Parasitemia (Mus musculus [23]): 0% | Parasitemia (Mus musculus [24]): 2.08% | Parasitemia (Mus musculus [25]): 60.1%

— ChEMBL document CHEMBL1130229, “Synthesis and antimalarial activity in vitro and in vivo of a new ferrocene-chloroquine analogue” (J Med Chem, 1997)
